In ChEMBL document CHEMBL5303300, “EUbOPEN Chemogenomics Library - Multiplex” (2023):
Where “and” joins values, the source holds several entries; their conditions need not be identical. Identical values can stand only once.

Legend:
Format in all cases: toxicity, cell-based
Fibroblast = assay: Multiplex assay against human fibroblast; details: number of replicates 2
How it was run: (§1)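 At seeding, live cells were stained with Hoechst33342, BioTracker Green Microtubule Cytoskeleton Dye, MitoTracker Red and Annexin V Alexa Fluor 680. After compound addition they were imaged on a CQ1 microscope at 37°C and 5% CO2, and CellPathfinder machine-learning gating sorted them into Hoechst high-intensity objects or normal cells, with normal cells further split into healthy, pyknosed or fragmented nuclei and pyknosed cells into mitotic or apoptotic. Tubulin, mitochondrial-mass and membrane-permeability phenotypes are given as per cents of cells with healthy nuclei.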

HEK-293T = assay: Multiplex assay against HEK293T; details: human, number of replicates 2; how it was run: as §1
U2OS = assay: Multiplex assay against U2OS; details: human, number of replicates 2; how it was run: as §1
[1] = 12 h, 1 µM, compound concentration 1 uM
[2] = 12 h, 10 µM, compound concentration 10 uM
[3] = 24 h, 1 µM, compound concentration 1 uM
[4] = 24 h, 10 µM, compound concentration 10 uM
[5] = 48 h, 1 µM, compound concentration 1 uM
[6] = 48 h, 10 µM, compound concentration 10 uM

## CN1CCCN(C(=O)c2cccc(-c3ccc(/C=C4/C(=O)Nc5ccc(Cl)cc54)o3)c2)CC1
Fibroblast; [1]
  Population Apoptotic (%): 43% and 41%
  Population Fragmented Nuclei (%): 4% and 3%
  Population Healthy Nuclei (%): 79% and 72%
  Population Hoechst High Intensity Objects (%): 0%
  Population Membrane Permeable-Phenotype (%): 4% and 1%
  Population Mitochondria Different-Phenotype (%): 2%
  Population Mitotic Cells (%): 56% and 58%
  Population Normal (%): 100%
  Population Pyknosed Nuclei (%): 16% and 24%
  Population Tubulin-Different-Phenotype (%): 20%
  Total Cell Count: 283 and 162
Fibroblast; [2]
  Population Apoptotic (%): 39% and 56%
  Population Fragmented Nuclei (%): 3% and 1%
  Population Healthy Nuclei (%): 8% and 3%
  Population Hoechst High Intensity Objects (%): 0%
  Population Mitochondria Different-Phenotype (%): 7% and 0%
  Population Mitotic Cells (%): 60% and 44%
  Population Normal (%): 99% and 100%
  Population Pyknosed Nuclei (%): 88% and 95%
  Population Tubulin-Different-Phenotype (%): 61% and 100%
  Total Cell Count: 156 and 131
Fibroblast; [3]
  Population Apoptotic (%): 48% and 54%
  Population Fragmented Nuclei (%): 4%
  Population Healthy Nuclei (%): 83% and 75%
  Population Hoechst High Intensity Objects (%): 0%
  Population Membrane Permeable-Phenotype (%): 5% and 3%
  Population Mitochondria Different-Phenotype (%): 3% and 8%
  Population Mitotic Cells (%): 51% and 45%
  Population Normal (%): 100%
  Population Pyknosed Nuclei (%): 12% and 20%
  Population Tubulin-Different-Phenotype (%): 25%
  Total Cell Count: 271 and 164
Fibroblast; [4]
  Population Apoptotic (%): 75% and 57%
  Population Fragmented Nuclei (%): 4% and 7%
  Population Healthy Nuclei (%): 17% and 13%
  Population Hoechst High Intensity Objects (%): 0%
  Population Membrane Permeable-Phenotype (%): 65% and 52%
  Population Mitochondria Different-Phenotype (%): 4% and 0%
  Population Mitotic Cells (%): 24% and 42%
  Population Normal (%): 100%
  Population Pyknosed Nuclei (%): 78%
  Population Tubulin-Different-Phenotype (%): 34% and 30%
  Total Cell Count: 135 and 165
Fibroblast; [5]
  Population Apoptotic (%): 62% and 80%
  Population Fragmented Nuclei (%): 8% and 7%
  Population Healthy Nuclei (%): 81% and 78%
  Population Hoechst High Intensity Objects (%): 0%
  Population Membrane Permeable-Phenotype (%): 4% and 8%
  Population Mitochondria Different-Phenotype (%): 1%
  Population Mitotic Cells (%): 37% and 19%
  Population Normal (%): 100% and 99%
  Population Pyknosed Nuclei (%): 10% and 13%
  Population Tubulin-Different-Phenotype (%): 20% and 17%
  Total Cell Count: 269 and 155
Fibroblast; [6]
  Population Apoptotic (%): 88% and 71%
  Population Fragmented Nuclei (%): 20% and 37%
  Population Healthy Nuclei (%): 26% and 18%
  Population Hoechst High Intensity Objects (%): 0%
  Population Membrane Permeable-Phenotype (%): 50% and 30%
  Population Mitochondria Different-Phenotype (%): 0%
  Population Mitotic Cells (%): 11% and 28%
  Population Normal (%): 100%
  Population Pyknosed Nuclei (%): 52% and 43%
  Population Tubulin-Different-Phenotype (%): 46% and 27%
  Total Cell Count: 120 and 174
HEK-293T; [1]
  Population Apoptotic (%): 58% and 72%
  Population Fragmented Nuclei (%): 4%
  Population Healthy Nuclei (%): 88% and 86%
  Population Hoechst High Intensity Objects (%): 6%
  Population Membrane Permeable-Phenotype (%): 3% and 2%
  Population Mitochondria Different-Phenotype (%): 8% and 12%
  Population Mitotic Cells (%): 41% and 27%
  Population Normal (%): 93%
  Population Pyknosed Nuclei (%): 6% and 9%
  Population Tubulin-Different-Phenotype (%): 60% and 45%
  Total Cell Count: 923 and 535
HEK-293T; [2]
  Population Apoptotic (%): 67% and 62%
  Population Fragmented Nuclei (%): 2% and 1%
  Population Healthy Nuclei (%): 86% and 92%
  Population Hoechst High Intensity Objects (%): 5% and 6%
  Population Membrane Permeable-Phenotype (%): 7% and 4%
  Population Mitochondria Different-Phenotype (%): 38% and 32%
  Population Mitotic Cells (%): 32% and 37%
  Population Normal (%): 94% and 93%
  Population Pyknosed Nuclei (%): 11% and 6%
  Population Tubulin-Different-Phenotype (%): 94% and 96%
  Total Cell Count: 365 and 416
HEK-293T; [3]
  Population Apoptotic (%): 57% and 72%
  Population Fragmented Nuclei (%): 7% and 6%
  Population Healthy Nuclei (%): 86% and 85%
  Population Hoechst High Intensity Objects (%): 9%
  Population Membrane Permeable-Phenotype (%): 2% and 1%
  Population Mitochondria Different-Phenotype (%): 1% and 3%
  Population Mitotic Cells (%): 42% and 27%
  Population Normal (%): 90%
  Population Pyknosed Nuclei (%): 6% and 8%
  Population Tubulin-Different-Phenotype (%): 18% and 20%
  Total Cell Count: 1009 and 610
HEK-293T; [4]
  Population Apoptotic (%): 64% and 56%
  Population Fragmented Nuclei (%): 4% and 2%
  Population Healthy Nuclei (%): 79% and 90%
  Population Hoechst High Intensity Objects (%): 2% and 4%
  Population Membrane Permeable-Phenotype (%): 7% and 8%
  Population Mitochondria Different-Phenotype (%): 34% and 29%
  Population Mitotic Cells (%): 35% and 43%
  Population Normal (%): 97% and 95%
  Population Pyknosed Nuclei (%): 16% and 7%
  Population Tubulin-Different-Phenotype (%): 84% and 87%
  Total Cell Count: 402 and 421
HEK-293T; [5]
  Population Apoptotic (%): 43% and 64%
  Population Fragmented Nuclei (%): 16% and 12%
  Population Healthy Nuclei (%): 81% and 84%
  Population Hoechst High Intensity Objects (%): 6% and 5%
  Population Membrane Permeable-Phenotype (%): 0%
  Population Mitochondria Different-Phenotype (%): 1% and 4%
  Population Mitotic Cells (%): 56% and 35%
  Population Normal (%): 93% and 94%
  Population Pyknosed Nuclei (%): 2%
  Population Tubulin-Different-Phenotype (%): 14% and 15%
  Total Cell Count: 1019 and 606
HEK-293T; [6]
  Population Apoptotic (%): 60% and 55%
  Population Fragmented Nuclei (%): 6%
  Population Healthy Nuclei (%): 46% and 55%
  Population Hoechst High Intensity Objects (%): 7% and 3%
  Population Membrane Permeable-Phenotype (%): 3% and 2%
  Population Mitochondria Different-Phenotype (%): 50% and 38%
  Population Mitotic Cells (%): 39% and 44%
  Population Normal (%): 92% and 96%
  Population Pyknosed Nuclei (%): 47% and 38%
  Population Tubulin-Different-Phenotype (%): 77% and 76%
  Total Cell Count: 403 and 446
U2OS; [1]
  Population Apoptotic (%): 64% and 66%
  Population Fragmented Nuclei (%): 9% and 10%
  Population Healthy Nuclei (%): 77% and 81%
  Population Hoechst High Intensity Objects (%): 0%
  Population Membrane Permeable-Phenotype (%): 0%
  Population Mitochondria Different-Phenotype (%): 6% and 0%
  Population Mitotic Cells (%): 35% and 33%
  Population Normal (%): 100%
  Population Pyknosed Nuclei (%): 13% and 8%
  Population Tubulin-Different-Phenotype (%): 70% and 43%
U2OS; [2]
  Population Apoptotic (%): 91% and 64%
  Population Healthy Nuclei (%): 18% and 30%
  Population Hoechst High Intensity Objects (%): 0% and 10%
  Population Normal (%): 99% and 89%
  Population Pyknosed Nuclei (%): 68% and 26%
  Population Tubulin-Different-Phenotype (%): 100% and 56%
  Total Cell Count: 142 and 58
U2OS; [3]
  Population Apoptotic (%): 62% and 87%
  Population Fragmented Nuclei (%): 7% and 8%
  Population Healthy Nuclei (%): 73%
  Population Hoechst High Intensity Objects (%): 0%
  Population Membrane Permeable-Phenotype (%): 6% and 2%
  Population Mitochondria Different-Phenotype (%): 3% and 5%
  Population Normal (%): 100%
  Population Pyknosed Nuclei (%): 19% and 18%
  Population Tubulin-Different-Phenotype (%): 53% and 72%
U2OS; [4]
  Population Apoptotic (%): 95% and 57%
  Population Hoechst High Intensity Objects (%): 0% and 15%
  Population Normal (%): 99% and 85%
  Population Pyknosed Nuclei (%): 89% and 41%
  Population Tubulin-Different-Phenotype (%): 100% and 72%
  Total Cell Count: 136 and 60
U2OS; [5]
  Population Apoptotic (%): 77% and 90%
  Population Fragmented Nuclei (%): 10%
  Population Healthy Nuclei (%): 65% and 61%
  Population Hoechst High Intensity Objects (%): 0%
  Population Membrane Permeable-Phenotype (%): 8% and 4%
  Population Mitochondria Different-Phenotype (%): 0% and 1%
  Population Mitotic Cells (%): 22% and 10%
  Population Normal (%): 100%
  Population Pyknosed Nuclei (%): 23% and 28%
  Population Tubulin-Different-Phenotype (%): 52% and 80%
  Total Cell Count: 38 and 106
U2OS; [6]
  Population Apoptotic (%): 96% and 62%
  Population Healthy Nuclei (%): 22% and 27%
  Population Hoechst High Intensity Objects (%): 0% and 14%
  Population Normal (%): 100% and 85%
  Population Pyknosed Nuclei (%): 73% and 29%
  Population Tubulin-Different-Phenotype (%): 92% and 86%
  Total Cell Count: 127 and 64
